From article PMC7578760 (iScience, 2020)

Test system: CIC
Assay: Nuclear/cytoplasmic distribution of CIC
Assay type: cell-based, human
Conditions: 293T and MCF7; FGF 10 ng/mL or EGF 75 ng/mL, time course
Procedure, shortened: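 293T and MCF7 cells grown in high-glucose DMEM with 10% FBS and penicillin-streptomycin. Endogenous CIC: cells exposed to 10 ng/mL FGF or 75 ng/mL EGF for indicated times. Exogenous CIC: cells transfected with HA-CIC plasmid for 48 h, then FGF 10 ng/mL for 0, 1, 2 h. Cells separated into nuclear and cytoplasmic fractions; CIC in each fraction detected by western blot.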

B1: EGF: mitogen, 75 ng/mL (protein, UniProt P01133 23-1207, looked up)
Pro-epidermal growth factor: PQHWSCPEGTLAGNGNSTCVGPAPFLIFSHGNSIFRIDTEGTNYEQLVVDAGVSVIMDFHYNEKRIYWVDLERQLLQRVFLNGSRQERVCNIEKNVSGMAINWINEEVIWSNQQEGIITVTDMKGNNSHILLSALKYPANVAVDPVERFIFWSSEVAGSLYRADLDGVGVKALLETSEKITAVSLDVLDKRLFWIQYNREGSNSLICSCDYDGGSVHISKHPTQHNLFAMSLFGDRIFYSTWKMKTIWIANKHTGKDMVRINLHSSFVPLGELKVVHPLAQPKAEDDTWEPEQKLCKLRKGNCSSTVCGQDLQSHLCMCAEGYALSRDRKYCEDVNECAFWNHGCTLGCKNTPGSYYCTCPVGFVLLPDGKRCHQLVSCPRNVSECSHDCVLTSEGPLCFCPEGSVLERDGKTCSGCSSPDNGGCSQLCVPLSPVSWECDCFPGYDLQLDEKSCAASGPQPFLLFANSQDIRHMHFDGTDYGTLLSQQMGMVYALDHDPVENKIYFAHTALKWIERANMDGSQRERLIEEGVDVPEGLAVDWIGRRFYWTDRGKSLIGRSDLNGKRSKIITKENISQPRGIAVHPMAKRLFWTDTGINPRIESSSLQGLGRLVIASSDLIWPSGITIDFLTDKLYWCDAKQSVIEMANLDGSKRRRLTQNDVGHPFAVAVFEDYVWFSDWAMPSVMRVNKRTGKDRVRLQGSMLKPSSLVVVHPLAKPGADPCLYQNGGCEHICKKRLGTAWCSCREGFMKASDGKTCLALDGHQLLAGGEVDLKNQVTPLDILSKTRVSEDNITESQHMLVAEIMVSDQDDCAPVGCSMYARCISEGEDATCQCLKGFAGDGKLCSDIDECEMGVPVCPPASSKCINTEGGYVCRCSEGYQGDGIHCLDIDECQLGEHSCGENASCTNTEGGYTCMCAGRLSEPGLICPDSTPPPHLREDDHHYSVRNSDSECPLSHDGYCLHDGVCMYIEALDKYACNCVVGYIGERCQYRDLKWWELRHAGHGQQQKVIVVAVCVVVLVMLLLLSLWGAHYYRTQKLLSKNPKNPYEESSRDVRSRRPADTEDGMSSCPQPWFVVIKEHQDLKNGGQPVAGEDGQAADGSMQPTSWRQEPQLCGMGTEQGCWIPVSSDKGSCPQVMERSFHMPSYGTQTLEGGVEKPHSLLSANPLWQQRALDPPHQMELTQ
modifications: Pro-epidermal growth factor
cytosolic fraction of CIC: time-dependent increase in the cytosolic fraction of CIC
nuclear fraction of CIC: concomitant drop of the nuclear fraction
